The target of assay [1] is T1, Proteasome subunit beta type-10 (Homo sapiens, UniProt P40306).
T1 sequence (P40306 whole entry): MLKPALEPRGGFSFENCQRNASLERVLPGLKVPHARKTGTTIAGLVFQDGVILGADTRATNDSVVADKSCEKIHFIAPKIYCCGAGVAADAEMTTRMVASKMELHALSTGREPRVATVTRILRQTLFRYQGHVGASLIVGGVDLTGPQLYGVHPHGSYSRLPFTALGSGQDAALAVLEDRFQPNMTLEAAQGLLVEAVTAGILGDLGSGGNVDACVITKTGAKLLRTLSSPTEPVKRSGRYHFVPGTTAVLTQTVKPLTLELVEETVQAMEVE
Briefly: Inhibition of 20S immunoproteasome beta 2 (unknown origin) by cell based ABPP assay. In outline: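 Living RPMI-8226 cells, (5–8) ×10^5 cells/mL, exposed to inhibitor 1 h at 37 °C, washed, lysed in digitonin buffer 1 h on ice; residual activity labelled with cocktail ABPs, SDS-PAGE in-gel fluorescence, bands divided by mock, Coomassie staining to correct loading. IC50 from mean of three independent experiments.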

The species named for assay [2] is Homo sapiens. Briefly: Selectivity ratio of IC50 for 20S immunoproteasome beta 2 (unknown origin) to IC50 for 20S constitutive proteasome beta 2 trypsin-like activity (unknown origin).
Assay [3] addresses T1, Proteasome subunit beta type-10. Briefly: Inhibition of 20S immunoproteasome beta 2 in human Raji cell lysates after 1 hr by competitive ABPP assay. Type of assay: subcellular, Lysate.
In assay [4] the target is T2, Proteasome Macropain subunit MB1 (Homo sapiens, UniProt P28074).
T2 sequence (P28074 whole entry): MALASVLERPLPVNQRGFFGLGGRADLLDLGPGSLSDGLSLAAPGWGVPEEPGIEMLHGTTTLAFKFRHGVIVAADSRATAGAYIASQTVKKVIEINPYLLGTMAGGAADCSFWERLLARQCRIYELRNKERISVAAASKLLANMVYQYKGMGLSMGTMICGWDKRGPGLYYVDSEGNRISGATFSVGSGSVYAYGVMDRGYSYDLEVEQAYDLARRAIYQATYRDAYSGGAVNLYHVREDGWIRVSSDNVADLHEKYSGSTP
Briefly: Inhibition of 20S constitutive proteasome beta 5 chymotrypsin-like activity in human RPMI8226 cell lysates after 1 hr by coomassie brilliant blue staining-based fluorescence assay. It is filed as subcellular, Lysate. In a few lines: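 Cells at (5–8)×10⁵ cells/mL were exposed to inhibitor for 1 h at 37 °C, washed in PBS and lysed on ice for 1 h in digitonin/ATP buffer. Residual activity was read by cocktail-ABP labeling, SDS-PAGE and fluorescence densitometry relative to mock, with Coomassie staining correcting for loading. IC50 came from three independent experiments.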

Assay [5] addresses T2, Proteasome Macropain subunit MB1. Briefly: Inhibition of 20S constitutive proteasome beta 5 chymotrypsin-like activity in human Raji cell lysates after 1 hr by competitive ABPP assay. Type of assay: subcellular, Lysate.
For assay [6], the target named is T3, Proteasome subunit beta type-8 (Homo sapiens, UniProt P28062).
T3 sequence (P28062 whole entry): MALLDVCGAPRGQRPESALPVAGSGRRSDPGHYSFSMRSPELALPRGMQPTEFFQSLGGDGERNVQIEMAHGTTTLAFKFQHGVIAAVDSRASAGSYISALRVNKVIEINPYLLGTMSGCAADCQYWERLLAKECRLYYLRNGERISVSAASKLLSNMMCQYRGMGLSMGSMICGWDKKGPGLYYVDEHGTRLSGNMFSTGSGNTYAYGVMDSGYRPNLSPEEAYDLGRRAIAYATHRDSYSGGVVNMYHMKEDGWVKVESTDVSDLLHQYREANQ
Put plainly: Inhibition of 20S immunoproteasome beta 5 in human Raji cell lysates after 1 hr by competitive ABPP assay. It is filed as subcellular, Lysate.

Assay [7] addresses T4, Proteasome subunit beta type-6 (Homo sapiens, UniProt P28072).
T4 sequence (P28072 whole entry): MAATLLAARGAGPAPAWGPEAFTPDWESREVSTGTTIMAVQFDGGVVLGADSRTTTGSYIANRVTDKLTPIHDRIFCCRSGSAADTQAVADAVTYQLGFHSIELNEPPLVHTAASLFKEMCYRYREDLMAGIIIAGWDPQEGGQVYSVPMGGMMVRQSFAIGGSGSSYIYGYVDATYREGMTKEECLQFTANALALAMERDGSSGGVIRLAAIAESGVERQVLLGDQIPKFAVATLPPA
Put plainly: Inhibition of 20S constitutive proteasome beta 1 caspase-like activity in human Raji cell lysates after 1 hr by competitive ABPP assay. Type of assay: subcellular, Lysate. In outline: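 Raji cells were sonicated in 3 volumes of Tris pH 7.5 lysis buffer containing DTT, MgCl₂, sucrose, 2 mM ATP and 0.05% digitonin. Lysate (5 μg protein, in buffer with 2 mM ATP and glycerol) was preincubated with inhibitor for 1 h at 37 °C, then with a cocktail of three fluorescent ABPs for 1 h. In-gel fluorescence densitometry was normalized to mock. IC50 came from the mean of three experiments.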

Assay [8] addresses T5, Proteasome subunit beta type-9 (Homo sapiens, UniProt P28065).
T5 sequence (P28065 whole entry): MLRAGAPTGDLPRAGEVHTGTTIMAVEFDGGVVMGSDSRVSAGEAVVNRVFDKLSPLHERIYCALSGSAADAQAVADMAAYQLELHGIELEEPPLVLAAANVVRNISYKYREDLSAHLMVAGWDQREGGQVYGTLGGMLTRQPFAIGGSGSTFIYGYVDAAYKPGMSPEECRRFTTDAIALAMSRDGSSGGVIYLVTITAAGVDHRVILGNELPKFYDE
Put plainly: Inhibition of 20S immunoproteasome beta 1 in human Raji cell lysates after 1 hr by competitive ABPP assay. Type of assay: subcellular, Lysate. In a few lines: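 Raji cells were sonicated in 3 volumes of Tris pH 7.5 lysis buffer containing DTT, MgCl₂, sucrose, 2 mM ATP and 0.05% digitonin. Lysate (5 μg protein, in buffer with 2 mM ATP and glycerol) was preincubated with inhibitor for 1 h at 37 °C, then with a cocktail of three fluorescent ABPs for 1 h. […] In-gel fluorescence densitometry was normalized to mock. IC50 came from the mean of three experiments.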

Assay [9] is filed under the species Homo sapiens. Put plainly: Selectivity ratio of IC50 for 20S immunoproteasome beta 2 in human Raji cell lysates to IC50 for 20S constitutive proteasome beta 2 trypsin-like activity in human Raji cells. Type of assay: cell-based.
The species entered for assay [10] is Homo sapiens. Put plainly: Selectivity ratio of IC50 for 20S immunoproteasome beta 1 in human Raji cell lysates to IC50 for 20S constitutive proteasome beta 2 trypsin-like activity in human Raji cells. Type of assay: cell-based.
Assay [11] is filed under the species Homo sapiens. Briefly: Selectivity ratio of IC50 for 20S constitutive proteasome beta 1 caspase-like activity in human Raji cell lysates to IC50 for 20S constitutive proteasome beta 2 trypsin-like activity in human Raji cells. It is filed as cell-based.
Assay [12] is filed under the species Homo sapiens. Put plainly: Selectivity ratio of IC50 for 20S immunoproteasome beta 5 in human Raji cell lysates to IC50 for 20S constitutive proteasome beta 2 trypsin-like activity in human Raji cells. It is filed as cell-based.
Assay [13] is filed under the species Homo sapiens. Briefly: Selectivity ratio of IC50 for 20S constitutive proteasome beta 5 chymotrypsin-like activity in human Raji cell lysates to IC50 for 20S constitutive proteasome beta 2 trypsin-like activity in human Raji cells. It is filed as cell-based.
In assay [14] the target is T6, Proteasome subunit beta type-7 (Homo sapiens, UniProt Q99436).
T6 sequence (Q99436 whole entry): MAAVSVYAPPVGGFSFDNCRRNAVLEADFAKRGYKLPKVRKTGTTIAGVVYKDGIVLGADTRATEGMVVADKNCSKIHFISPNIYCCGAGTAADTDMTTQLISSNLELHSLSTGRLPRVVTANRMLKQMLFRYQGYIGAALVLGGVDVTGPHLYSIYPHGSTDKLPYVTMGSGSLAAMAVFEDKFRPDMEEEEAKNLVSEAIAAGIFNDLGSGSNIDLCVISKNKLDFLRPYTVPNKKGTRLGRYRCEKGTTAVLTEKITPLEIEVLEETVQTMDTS
Put plainly: Inhibition of 20S constitutive proteasome beta 2 trypsin-like activity in human RPMI8226 cell lysates after 1 hr by coomassie brilliant blue staining-based fluorescence assay. Type of assay: subcellular, Lysate.

Assay [15] addresses T1, Proteasome subunit beta type-10. Put plainly: Inhibition of 20S immunoproteasome beta 2 in human RPMI8226 cell lysates after 1 hr by coomassie brilliant blue staining-based fluorescence assay. It is filed as subcellular, Lysate.
Assay [16] deals with T3, Proteasome subunit beta type-8. Briefly: Inhibition of 20S immunoproteasome beta 5 in human RPMI8226 cell lysates after 1 hr by coomassie brilliant blue staining-based fluorescence assay. It is filed as subcellular, Lysate. In outline: (§1)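 Living RPMI-8226 cells were grown in RPMI-1640 with 10% FCS. Cells at (5–8)×10⁵ cells/mL were exposed to inhibitor for 1 h at 37 °C, washed in PBS and lysed on ice for 1 h in digitonin/ATP buffer. Residual activity was read by cocktail-ABP labeling, SDS-PAGE and fluorescence densitometry relative to mock, with Coomassie staining correcting for loading. IC50 came from three independent experiments.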

The target of assay [17] is T5, Proteasome subunit beta type-9. Put plainly: Inhibition of 20S immunoproteasome beta 1 in human RPMI8226 cell lysates after 1 hr by coomassie brilliant blue staining-based fluorescence assay. Type of assay: subcellular, Lysate. In outline:
as §1

For assay [18], the target named is Proteasome Macropain subunit (Homo sapiens) (UniProt P49721). Briefly: Inhibition of Morp-Ala-Tyr(O-C2H4-BODIPY(FL))-1-DecAla-EK binding to 20S constitutive proteasome beta 2 in human Raji cell lysates at 0.3 uM in presence of 3-probe mixture by competitive ABPP assay. It is filed as subcellular. The following applies: Lysate.
The target of assay [19] is T7, Proteasome subunit beta type-10 (Homo sapiens) (UniProt P40306).
T7 sequence (whole entry): T1 sequence (P40306 whole entry)
Put plainly: Inhibition of Morp-Ala-Tyr(O-C2H4-BODIPY(FL))-1-DecAla-EK binding to 20S immunoproteasome beta 2 in human Raji cell lysates at 0.3 uM in presence of 3-probe mixture by competitive ABPP assay. It is filed as subcellular. The following applies: Lysate.

Assay [20] has as its target T7, Proteasome subunit beta type-10 (Homo sapiens). Briefly: Inhibition of Morp-Ala-Tyr(O-C2H4-BODIPY(FL))-1-DecAla-EK binding to immunoproteasome beta 2 in human Raji cell lysates at 0.3 uM by competitive ABPP assay. The settings on record: Lysate. It is filed as subcellular. In a few lines:
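Raji lysate was preincubated with inhibitor, then labeled with the BODIPY(FL) probe alone. β2i labeling was read by in-gel fluorescence at Cy2 settings after SDS-PAGE.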

Calls of active or inactive are those of the source. The calls are words filed in the database; no cut-off is given here.

For orientation: IC50 means the concentration that inhibits the measured activity by half. Read a low IC50 as inhibition by little substance. With `COC[C@H](NC(=O)[C@H](CC(C)C)NC(=O)c1cnc(C)s1)C(=O)N[C@H](/C=C/S(C)(=O)=O)Cc1ccc(CN)cc1`, the IC50 is over 1000 nM in assay [1]; 4000 nM in [3]; over 10 µM in [4]; 45.3 µM in assay [5]; 57.1 µM in [6]; over 100 µM in assay [7]. Moreover, the IC50 in [8] was over 100 µM; in assay [14] it was over 10 µM; in assay [15], over 10 µM; in assay [16], over 10 µM; in assay [17], over 10 µM. Further, the Ratio IC50 in the assay filed under Homo sapiens [2] is over 14; in the assay filed under Homo sapiens [9], 52; in the assay listed under Homo sapiens [10] it was over 1300; in the assay filed under Homo sapiens [11] it was over 1300; in the assay filed under Homo sapiens [12], 740; in the assay filed under Homo sapiens [13], 590.
With `CC(C)C[C@H](NC(=O)[C@H](Cc1ccccc1)N=[N+]=[N-])C(=O)N[C@@H](C)C(=O)N[C@H](/C=C/S(C)(=O)=O)Cc1ccc(CN)cc1`, the IC50 in assay [1] is 325 nM; in assay [3], 140 nM; in assay [4] it was over 10 µM; in assay [8] it was over 100 µM; in [15] it was over 10 µM; in assay [16] it was over 10 µM. Further, the inhibition result in [18], in assay [19] and in assay [20] was “Active” each time.
As to `CC(C)C[C@H](NC(=O)c1cnccn1)C(=O)N[C@@H](CC(C)C)C(=O)N[C@H](/C=C/S(C)(=O)=O)Cc1ccc(CN)cc1`, the IC50 in [1] is 6500 nM; in assay [3], 2900 nM; in assay [4] it was over 10 µM; in assay [5], over 100 µM; in assay [6], over 100 µM; in [7], over 100 µM. In addition, the IC50 in assay [8] is over 100 µM; in assay [14], over 10 µM; in assay [15] it was over 10 µM; in [16], over 10 µM; in [17], over 10 µM. The Ratio IC50 in the assay filed under Homo sapiens [2] was 40; in the assay listed under Homo sapiens [9] it was 17; in the assay filed under Homo sapiens [10], over 600; in the assay filed under Homo sapiens [11] it was over 600; in the assay listed under Homo sapiens [12], over 600; in the assay listed under Homo sapiens [13], over 600.

The values above are taken from ChEMBL document CHEMBL4368918, “Structure-Based Design of Inhibitors Selective for Human Proteasome β2c or β2i Subunits” (J Med Chem, 2019).
